# Screens as filed in PubChem BioAssay.
# A selection: hits, their analogues and other compounds. The true share with any hit is near 2.3%.
# SUMO1-SIM PPI: modulators of human SUMO1-mediated protein-protein interactions. P63165. inhibition, % at 20 µM. hit rate 0.33% among 360,000. SUMO1 binding to a labelled peptide, TR-FRET, 1 h; in the data active = inhibition above about 37%
# Target sequence (P63165 whole entry, looked up): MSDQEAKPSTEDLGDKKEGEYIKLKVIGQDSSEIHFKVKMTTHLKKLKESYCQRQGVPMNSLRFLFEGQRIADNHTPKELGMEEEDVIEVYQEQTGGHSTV
# CSN inh: inhibitors of human CSN-mediated cullin deneddylation. Q92905. Purified CSN, SCF-Nedd8-OG deneddylation, fluorescence polarization. inhibition, % at 12.5 µM. hit rate 0.38% among 360,000. AID 651999;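 active = pattern-corrected inhibition above about 35%, with an unprinted fluorescence ratio check between 0.5 and 1.5, limit read from the data, passing the limit was not always enough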;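 also: 0% = enzyme with substrate and 100% = substrate without enzyme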
# Target sequence (Q92905 whole entry, looked up, one chain of several): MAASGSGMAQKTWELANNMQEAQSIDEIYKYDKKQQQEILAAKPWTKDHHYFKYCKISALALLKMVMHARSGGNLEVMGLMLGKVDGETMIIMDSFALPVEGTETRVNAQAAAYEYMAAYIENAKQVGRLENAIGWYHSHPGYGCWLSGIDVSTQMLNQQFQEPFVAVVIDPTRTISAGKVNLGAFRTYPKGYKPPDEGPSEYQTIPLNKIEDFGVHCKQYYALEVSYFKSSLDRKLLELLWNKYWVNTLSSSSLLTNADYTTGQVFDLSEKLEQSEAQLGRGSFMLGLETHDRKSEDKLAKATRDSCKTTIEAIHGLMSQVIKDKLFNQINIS
#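 Material: human Csn5 produced in HEK293T cells; Input: enzyme 0.24 nM; Reagent: SCFSkp2-Nedd8OG substrate at 10 nM final; Dosing: 12.5 µM compound; Incubation: 90 min reaction at room temperature; Detection: fluorescence polarization of the substrate; Evaluation: % inhibition of substrate cleavage by Csn5; Control set: substrate-only high control, full reaction low control.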
# DNMT1 inh: blocks human DNA methyltransferase DNMT1; P26358; DNMT1 molecular beacon, Hinp1I cleavage, fluorescence; inhibition (reported as % activation of signal), % at 10 µM; hit rate 0.83% among 360,000; AID 588458; in the data active = inhibition above about 50%
# MT1-MMP act inh: inhibitors of human MT1-MMP activation; P50281; GFP/RFP ratio change, % at 20 µM; hit rate 0.061% among 360,000; HT1080 RFP-PRO-GFP cells, GFP/RFP ratio fluorescence, overnight; percent of plate control window, DMSO zero; AID 651647;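 active = GFP/RFP ratio change of at least 30% with cell ATP level not reduced by more than half and red fluorescence within 50% of control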
#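 Compound: 20 µM single dose, 1% DMSO / System: HT1080 RFP-PRO-GFP cells / Controls: DMSO and RFP-L50D-GFP cell wells / Read-out basis: GFP/RFP fluorescence ratio / Schedule: overnight compound exposure at 37 °C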
# Rpn11 inh: blocks the human proteasome subunit Rpn11; human 26S proteasome, Ub4-pepOG fluorescence polarization; 20S core pre-blocked with epoxomicin; inhibition, % at 20 µM; hit rate 0.59% among 360,000; AID 588493;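 active = inhibition at 20 µM, scaled to each plate's controls, above about 33%, limit read from the data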
# SKN-1 inh: C. elegans SKN-1 inhibition; inhibition, % at 21.8 µM; AID 624304; hit rate 0.49% among 360,000; C. elegans VP596 Pgst-4::GFP/RFP ratio, acrylamide-induced, 24 h;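 active = interference check ratio from 0.5 to 1.5 plus GFP to RFP signal ratio inhibition reaching or exceeding a fixed threshold, cut at about 30% in these data, passing the limit was not always enough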
# * hit, by the source's call; . = not tested or not shown.
SMILES,SUMO1-SIM PPI,CSN inh,DNMT1 inh,MT1-MMP act inh,Rpn11 inh,SKN-1 inh
COc1cc2c3c(cccc3c1)C(=O)N(CCN1CCCC1)C2=O,-30,-7,73*,16,1,13
O=C(COC(=O)c1ccc(S(=O)(=O)NCc2ccco2)cc1)Nc1ccccc1,5,37*,-1,-1,5,3
COc1ccc(NC(=O)c2cc(C3CCCCN3C(=O)CCc3ccccc3)on2)c(C)c1 (stereo unspecified),-2,4,-3,-7,2,10
O=C1NC[C@H](CCCCN2CCN(Cc3ccccc3)C(=O)C2=O)N(CCc2ccccc2)C1=O,4,-3,.,2,.,29
CN1CCS/C1=C/C=C1\SC(=S)N(CC(=O)O)C1=O,-328,-75,43,-95,.,-10
O=C(Nc1ccc2c(c1)CN(C(=O)Nc1ccc(F)cc1)CC2)c1ccccn1,-3,-7,-9,-3,6,38*
COc1ccc(C)cc1N(CC(=O)N1CCCC1)S(C)(=O)=O,2,70*,-5,-2,-1,4
Brc1ccc(C=Nc2ccc(Nc3ccccc3)cc2)s1,-11,2,-19,49*,11,-1
COc1cccc(/C=C/c2ccc3cccc(O)c3n2)c1,-27,-3,-10,3,11,17
CCc1ccc(NCc2nc(-c3ccccc3)no2)cc1,-2,-6,3,8,-1,42*
O=C(COC(=O)Cc1ccc(Cl)c(Cl)c1)NCc1ccco1,2,0,-1,4,2,-6
Cc1cccc(N2C(=O)c3cccc4c(N)ccc(c34)C2=O)c1,-107,-75,75*,-167,-167,-121
COc1ccc(NC(=O)C2Cc3c(-c4cccc(F)c4)ccnc3O2)cn1 (stereo unspecified),1,3,3,2,-6,8
COc1ccc(-c2oc3c(c2C#CC(C)(C)O)C(OC)CCC3)cc1 (stereo unspecified),-5,1,.,3,.,12
COc1ccc(-n2c(C)cc(/C=C/c3nc(O)c([N+](=O)[O-])c(=O)[nH]3)c2C)cc1,9,13,44,-3,-11,5
O=C(NCc1ccco1)c1ccc(S(=O)(=O)N2CCOCC2)cc1,7,25,76*,3,-13,-27
C#CCOCCOCCOCCNc1nc(N2CCN(C(=O)CCCCCCCCCCNC(=O)[C@@H](CCSC)n3cc(CCO)nn3)CC2)nc(N2CCN(C(=O)CCCCCCCCCCNC(=O)[C@H](CCCN=C(N)N)n3cc(C[C@@H](C)CC)nn3)CC2)n1,80*,131*,-106,5,118*,6
N#C/C(=C\c1ccc(F)cc1)c1nc(-c2ccco2)cs1,-1,20,1,3,28,60*
CC/C(=C\c1ccc(N(C)C)cc1)c1ccncc1,-9,4,4,-7,2,67*
Cc1cc2nc(-c3ccc(C#N)cc3)c(Cc3ccsc3)n2c(C)c1Br,4,2,.,-1,.,12
Cc1cc(C)cc(OCC(=O)OC/C(O)=C(\C#N)c2nc3ccccc3[nH]2)c1,9,2,2,-5,23,3
CCCCNC(=O)C1C(c2ccc(OC)cc2)=Nc2ccccc2N1C(=O)c1cccnc1 (stereo unspecified),-6,5,.,3,.,-5
COC(=O)C1=CN(c2cccc(OCc3ccccc3)c2)C(N)=C(C#N)C1c1cccc(OC)c1OC (stereo unspecified),-7,4,.,-5,.,-6
Cc1nnc(N2CCCC(C(=O)Nc3cc(F)ccc3F)C2)c2nn(-c3ccccc3)c(C)c12 (stereo unspecified),0,-1,-4,-5,7,26
COc1cc2oc(=O)cc(CN3CCCC3)c2cc1Cl,-7,-4,2,4,11,1
SMILES,SUMO1-SIM PPI,CSN inh,DNMT1 inh,MT1-MMP act inh,Rpn11 inh,SKN-1 inh
N#Cc1cc2ccccc2nc1SCC(=O)Nc1ccc(S(=O)(=O)N2CCCC2)cc1,-5,4,-5,-86,.,-7
COc1ccccc1Cc1c(-c2ccc(Cl)cc2)nc2c(C)cc(Br)cn12,9,10,11,-11,27,-7
NC(=S)N/N=C/c1cccc(O)c1O,2,-2,0,-6,-11,2
Fc1ccccc1-c1nc(-c2ccncc2)no1,-3,1,-3,-1,2,46*
CC(C)CC1=C/C(=C/c2ccc(-c3ccccc3)o2)C(=O)O1,14,38*,92*,-7,53*,2
CCCOc1ccc(-c2nn(-c3ccccc3)cc2/C=C2\SC(N)=NC2=O)cc1,11,0,55*,1,13,18
COc1ccc(S(=O)(=O)N2CCC[C@@H]2C(=O)N2CCC[C@H]2C(=O)NCc2ccncc2)cc1C,9,-3,.,2,.,8
COc1ccc(-c2cc(C(=O)Nc3c(C)n(C)n(-c4ccccc4)c3=O)c3ccccc3n2)c(OC)c1,-10,-3,-1,-4,-5,36*
O=C(C=Cc1ccccc1)CC(c1ccccc1)N1CCOCC1 (stereo unspecified),-7,28,34,5,2,83*
COC(=O)C1(C(=O)OC)c2ncccc2N(S(=O)(=O)c2ccc(C)cc2)C1CC(=O)c1ccccc1 (stereo unspecified),1,1,.,-2,.,13
O=C(Sc1ccc(Cl)cc1)c1ccccn1,6,5,0,-6,1,55*
C(=C1c2ccccc2-c2ccccc21)c1ccncc1,-11,1,6,1,0,40*
Cc1cc(-c2nc3cc(F)ccc3s2)ccc1N,-24,-4,3,3,-7,83*
CC(=O)NCCn1c(C)cc2ccccc21,-21,-3,3,-2,-5,49*
O=C(Nc1nc(OCCN2CCCC2=O)cnc1/C=C\c1ccccc1)c1cc2ccccc2s1,-7,-3,-17,-14,-9,-7
O=C(O)c1ccc2c(c1)CCCN2,4,-9,-1,-3,-10,38*
CCOC1(OCC)OC(c2ccccc2)=C(C#N)C(C=Cc2ccccc2)C1(OCC)OCC (stereo unspecified),-1,-8,10,-9,-2,5
CCOc1ccccc1NC(=O)C1CCCN1S(=O)(=O)c1ccc2c(c1)C(C)(C)C(=O)N2C (stereo unspecified),5,-4,1,6,8,-13
O=c1[nH]c(Nc2ccccc2)cc2ccccc12,29,24,44,-36,-14,-28
O=c1oc2ccccc2n1CCn1c2ccccc2c2nc3ccccc3nc21,1,52*,62*,-6,-1,1
CCCCCCCCCCCCCCC[C@@H](O)[C@@H](N)CO,5,84*,-59,-3,10,8
O=C(NCC1CCCCC1)c1ccc2nc([C@@H]3O[C@H](CO)[C@@H](O)[C@H]3O)[nH]c2c1,5,-3,-1,1,2,-7
